Screening results: PubChem BioAssay, several laboratories
SR-BI DiI-HDL act = enhances SR-BI lipid uptake from DiI-HDL; CHO ldlA[mSR-BI] cells, DiI-HDL uptake fluorescence, 3 h; 100 = double the neutral-control signal; activation, % at 12.5 µM; actives 0.096% (n = 320,000); AID 504775;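 active = mean replicate activation of at least 60% and every replicate at or above 60%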
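material = CHO ldlA[mSR-BI] cells | medium = Ham's F12 with 0.5% BSA, HEPES 25 mM, pH 7.4 | reagent = fluorescent DiI-HDL, 10 µg/mL final | compound dosing = single-point compound dose | incubation = 3 h, 37 °C | measured by = bottom-read fluorescence, 550/595 nm | measure = HDL uptake via cellular fluorescence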
Kir21 inh = blocks the mouse Kir2.1 inward-rectifier potassium channel | P35561 | HEK293-Kir2.1, FluxOR thallium flux fluorescence; active compounds read low | B-score at 10 µM | actives 0.85% (n = 310,000) | AID 1672;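 active = fluorescence ratio B-score at or below minus 3 SD of library scores, with starting-brightness B-score within 2 SD, cut at about -4.2 in these data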;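 also: channel flux triggered by added potassium and thallium sulfate stimulus; B-score of peak minus minimum fluorescence over baseline after thallium stimulus; more negative B-score means stronger Kir2.1 block with less thallium influx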
TMEM16A inh = inhibitors of mouse TMEM16A calcium-activated chloride channel; Q8BHY3; HEK293 TMEM16A/YFP iodide influx fluorescence, ionomycin; normalized B-score (activity score, 25-100; higher = stronger inhibition) at 10 µM; actives 1.2% (n = 310,000); AID 588511;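 active = ratio plate-corrected score three or more library SD toward inhibition, starting fluorescence score within five deviations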;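 also: score derived from kinetic fluorescence span divided by baseline fluorescence per well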
Target sequence (Q8BHY3 whole entry, looked up): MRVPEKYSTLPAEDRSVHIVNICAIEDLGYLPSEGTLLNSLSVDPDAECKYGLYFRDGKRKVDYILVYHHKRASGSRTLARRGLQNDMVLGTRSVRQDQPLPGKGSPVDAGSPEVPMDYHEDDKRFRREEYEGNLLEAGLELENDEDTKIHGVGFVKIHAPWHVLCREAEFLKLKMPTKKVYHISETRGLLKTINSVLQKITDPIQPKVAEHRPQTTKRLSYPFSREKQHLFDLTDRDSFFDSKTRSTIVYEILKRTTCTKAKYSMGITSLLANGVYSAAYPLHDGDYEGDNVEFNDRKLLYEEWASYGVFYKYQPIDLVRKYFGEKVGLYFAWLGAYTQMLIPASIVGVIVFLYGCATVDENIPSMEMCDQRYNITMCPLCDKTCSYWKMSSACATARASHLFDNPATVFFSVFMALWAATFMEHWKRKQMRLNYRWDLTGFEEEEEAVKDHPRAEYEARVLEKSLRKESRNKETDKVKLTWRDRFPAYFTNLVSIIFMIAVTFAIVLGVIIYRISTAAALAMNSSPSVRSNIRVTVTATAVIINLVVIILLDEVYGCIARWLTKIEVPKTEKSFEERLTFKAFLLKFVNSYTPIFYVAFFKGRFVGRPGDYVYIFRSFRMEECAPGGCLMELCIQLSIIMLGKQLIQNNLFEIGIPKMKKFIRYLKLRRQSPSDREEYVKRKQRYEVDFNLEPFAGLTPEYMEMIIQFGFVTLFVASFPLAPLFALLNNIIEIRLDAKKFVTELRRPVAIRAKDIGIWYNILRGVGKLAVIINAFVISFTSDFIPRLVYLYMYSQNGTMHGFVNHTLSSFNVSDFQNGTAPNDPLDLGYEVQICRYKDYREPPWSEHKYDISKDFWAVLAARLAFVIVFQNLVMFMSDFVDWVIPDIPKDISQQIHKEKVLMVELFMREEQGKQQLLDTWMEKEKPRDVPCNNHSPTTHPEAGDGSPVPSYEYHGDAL
FID counter = fluorescent intercalator displacement, NS3 helicase counter-screen; DNA fluorescent intercalator displacement, fluorescence; AID 1845; inhibition, % at 7.9 µM; actives 0.17% (n = 290,000); in the data active = inhibition above about 37%;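 also: higher means more ethidium bromide displaced from hairpin DNA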
SR-BI HDL uptake = mouse SR-BI HDL lipid transfer inhibition. Q61009. ldlA[mSR-BI] CHO cells, DiI-HDL uptake fluorescence, 3 h. inhibition, % at 12.5 µM. actives 0.96% (n = 320,000). AID 488896;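 active = mean replicate inhibition of at least 70% and a set share of replicates each scoring 70 or more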
ANO1 activ = activators or potentiators of mouse TMEM16A chloride channel; Q8BHY3; actives 0.3% (n = 340,000); HEK293 TMEM16A/YFP-H148Q/I152L, iodide quench fluorescence; active compounds read low; B-score at 10 µM;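 active = fluorescence-ratio B-score plate-corrected deviation score at least 3 library SD below zero, with starting fluorescence score within 5 deviations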;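 also: channel opened by trigger with iodide after compound preincubation; score built on the fluorescence ratio of max minus min over baseline; more negative score means more quench and so TMEM16A activation or potentiation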
A number is an active result; i = inactive; nt = not tested or not shown. A selection: hits, their analogues and other compounds. The true share with any hit is near 3%.

SMILES	SR-BI DiI-HDL act	Kir21 inh	TMEM16A inh	FID counter	SR-BI HDL uptake	ANO1 activ
Cc1ccc(S(=O)(=O)N(C)c2ccc(OCC(=O)NCC3(N(C)C)CCCCC3)cc2)cc1	i	i	i	nt	83.2	i
CCC[C@H]1COCCS(=O)(=O)N1Cc1ccc(Br)cc1	nt	-6.1	i	i	nt	nt
COc1ccccc1N1CCN(C(=O)CCC(=O)N2CCN(c3ccccc3OC)CC2)CC1	i	i	i	i	70.3	i
COc1ccccc1N1CCN(C(=O)COc2cc(C)cc(C)c2)CC1	i	i	i	i	i	i
Cc1nc2ccc(S(=O)(=O)N(C)CC(=O)Nc3ccccc3F)cc2s1	i	i	i	i	i	i
Cc1cc(C)c(S(=O)(=O)N2CCN(C(=O)c3c(C)nn(-c4ccccc4)c3Cl)CC2)c(C)c1	i	nt	nt	nt	78	i
CCCCCCCNC(=O)C1(CC2CC(c3ccc(Cl)cc3)=NO2)CCNCC1 (configuration not stated)	i	-10	i	i	i	i
CC(NC(=O)CN1CCCC1)C12CC3CC(CC(C3)C1)C2 (configuration not stated)	i	i	i	i	i	i
CCOC(=O)c1cn(Cc2ccccc2)c2cc(C)nn2c1=O	i	i	i	i	i	i
CC1(C)Cc2c(cnn2-c2ccc(F)cc2)C(NC(=O)C2=NNC(=O)CC2)C1 (configuration not stated)	i	i	i	i	i	i
Cc1cc2oc(=O)cc(CN(C)Cc3ccccc3F)c2cc1Cl	i	-4.3	i	i	i	i
COc1ccc(CCNC(=O)CC(Cc2ccccc2)C(=O)O)cc1OC (configuration not stated)	i	i	i	i	i	i
O=C(Nc1ccc(S(=O)(=O)N2CCCCC2)cc1)C1CCCN(C(=O)c2ccc(Cl)cc2)C1 (configuration not stated)	i	i	i	i	i	i
Cc1cccc(N2CCN(CC(=O)Nc3ccc(S(=O)(=O)N4CCOCC4)cc3)CC2)c1C	i	i	25	i	i	i
COCCn1c(SCC(=O)NCc2ccccc2)nc2ccccc21	nt	i	i	i	nt	i
CC(C)c1cc(-c2cc(C(=O)NCc3ccccc3)on2)nc(NCC2CC2)n1	i	i	100	nt	i	-6.57
O=C1Nc2cc(C(=O)NCCCN3CCOCC3)ccc2S/C1=C/c1cccc(Cl)c1	i	i	i	i	i	i
CC1CN(c2nc(-c3ccc(Br)cc3)nnc2-c2ccccc2)CC(C)N1 (configuration not stated)	i	-9.29	i	i	i	i
COc1ccc(CNC(=O)C2CCN(c3cc(C(=O)Nc4cccc(OC)c4)ccn3)CC2)cc1	i	i	i	i	i	i
Cc1ccc(S(=O)(=O)N2CCN(C)CC2c2ccccc2)cc1 (configuration not stated)	i	nt	nt	nt	i	i
N/C(=N\c1nc(CSc2ccccn2)cc(=O)[nH]1)Nc1ccc(Cl)cc1Cl	i	i	i	i	i	i
CC(C)[C@H](NC(=O)c1cccc(CN(Cc2ccccc2)C(=O)c2ccccc2)c1)C(=O)O	i	i	i	nt	i	i
Cc1onc(-c2ccccc2Cl)c1C(=O)Nc1nnc(-c2cccc([N+](=O)[O-])c2)s1	i	i	100	i	i	i
COc1cccc(NC(=O)CSc2nc3c(sc4ccccc43)c(=O)n2CCN(C)C)c1	i	i	i	i	i	i
Cc1nc(SC(C)C(=O)NC2CCCC2)c2ccccc2n1 (configuration not stated)	i	nt	nt	nt	i	-31
SMILES	SR-BI DiI-HDL act	Kir21 inh	TMEM16A inh	FID counter	SR-BI HDL uptake	ANO1 activ
CCCn1ncc(CN2CCC(C(=O)Nc3cccc(-c4cccc(F)c4)c3)CC2)c1C	i	i	i	44	i	i
Cc1ccccc1OCc1nnc(SCC(=O)Nc2ccc3nc(SCC(=O)NC(C)(C)C)sc3c2)n1C	i	i	100	i	i	i
COc1cccc(NC(=O)/C=C/c2ccccc2[N+](=O)[O-])c1	i	i	i	i	i	i
COc1ccccc1NS(=O)(=O)c1cc(C)ccc1C	i	-4.6	i	i	i	i
O=Cc1nccc2ccccc12	i	nt	nt	nt	i	-6.5
C[C@@H]1COC(=O)[C@@H](CC(=O)OC(C)(C)C)C/C=C\C[C@@H](CC(=O)NCCO)C(=O)N1	i	nt	nt	nt	i	nt
COc1ccc(NC(=O)CN(c2ccc(OC)c(Cl)c2)S(=O)(=O)c2ccccc2)cc1	i	i	i	i	i	i
COc1cccc(NC(=O)CCC2CCN(Cc3nccs3)CC2)c1	i	i	i	i	i	i
Cc1ccc(-n2nnnc2C(Cl)c2nnnn2-c2ccc(C)cc2)cc1	i	-11.5	nt	i	i	i
COc1cnc(-c2cccc(C(F)(F)F)c2)[nH]c1=O	i	i	i	i	i	i
O=C(/C=C/c1cccc(F)c1)N1CCN(c2ncccn2)CC1	i	i	i	i	i	i
COc1cc(/C=N/NC(=O)CC#N)ccc1Oc1nc(Cl)ncc1F	i	i	i	i	82	i
CCN1C(=O)/C(=c2\o/c(=C3\C=Cc4ccccc4N3CC)c(=O)n2CC)SC1=S	i	i	nt	i	i	i
O=C1c2cccc(OCc3ccc(F)cc3)c2CCN1Cc1ccc(F)cc1	i	i	25	i	i	i
O=C(NNC(=S)Nc1cccc(C(F)(F)F)c1)c1ccccc1Cl	i	i	25	i	i	i
CN(C(=O)c1ccc2c(Cl)c3c(nc2c1)CCC3)c1ccccc1	i	i	i	i	i	i
Fc1ccc(-n2c(Cc3cccs3)n[nH]c2=S)cc1Cl	i	-4.21	i	i	i	i
O=C1c2ccccc2C(=O)N1CCCc1nc(-c2ccccn2)no1	i	i	i	i	i	i
Cc1cn(CC(=O)NCc2ccc3c(c2)OCO3)c(=O)[nH]c1=O	i	nt	nt	nt	i	nt
COc1ccc(-c2nn(-c3ccccc3)cc2/C=N/Nc2ccc(S(N)(=O)=O)cc2[N+](=O)[O-])cc1OC	i	i	i	i	79	i
C/C(=N\NC1=NCCN1)c1ccc(Cl)cc1	i	i	i	i	i	i
CCN(C(=O)COC(=O)c1c2c(nc3ccccc13)CCC2)c1c(N)n(Cc2ccccc2)c(=O)[nH]c1=O	i	nt	nt	nt	i	i
Oc1ccc(/C=N/Nc2cc(N3CCCC3)nc(N3CCCC3)n2)cc1	i	i	i	i	i	i
Fc1ccc(NC(=S)Nc2ccc(F)c(Cl)c2)cc1Cl	i	-5.4	100	i	i	-10
CC(C)CC(C(=O)OCC(=O)c1c(N)n(C)c(=O)n(C)c1=O)N1C(=O)C2CC=CCC2C1=O (configuration not stated)	i	i	i	i	i	i
COc1ccc(OC)c(/C=N/NC(=O)c2cc[n+](Cc3ccccc3)cc2)c1	i	i	i	i	i	i
CC(C)(C)C1=CC(=O)C(=O)C(C(C)(C)C)=C1	i	-8.55	i	i	i	i
